Results on eight compounds are retold here after ChEMBL document CHEMBL1157144, “Novel 16-membered macrolides modified at C-12 and C-13 positions of midecamycin A1 and miokamycin. Part 1: Synthesis and evaluation of 12,13-carbamate and 12-arylalkylamino-13-hydroxy analogues” (2008).

Common to all, as to assay type: functional
The subject of assay [1] is Streptococcus pneumoniae. Nature of the assay: Antibacterial activity against ermB-inducible resistant Streptococcus pneumoniae after 20 hrs by agar dilution method. The method in brief: (§1)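 Agar dilution MIC. Streptococcal strains were pre-cultured on blood agar plates. A 5 µl portion of a cell suspension of about 10^6 CFU/ml was inoculated onto Sensitivity disk agar supplemented with 5% horse blood. Plates were incubated at 37 °C for 20 h, then MIC was read.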
(In general: In agar dilution, organisms are placed on agar that contains the substance at set levels.)

Assay [2] relates to Staphylococcus aureus. In words: Antibacterial activity against standard Staphylococcus aureus after 20 hrs by agar dilution method. The procedure, abridged: (§2)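 Agar dilution MIC. The inoculum came from a seed culture in Sensitivity test broth. A 5 µl portion of a cell suspension of about 10^6 CFU/ml was inoculated onto Sensitivity disk agar supplemented with 5% horse blood. Plates were incubated at 37 °C for 20 h, then MIC was read.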

Assay [3] deals with Streptococcus pyogenes. Nature of the assay: Antibacterial activity against ermB-constitutive resistant Streptococcus pyogenes after 20 hrs by agar dilution method. The method in brief:
as §1

Assay [4] deals with Staphylococcus aureus. Nature of the assay: Antibacterial activity against ermA-constitutive resistant Staphylococcus aureus after 20 hrs by agar dilution method. The method in brief:
as §2

In assay [5] the test system is Streptococcus pneumoniae. In words: Antibacterial activity against susceptible Streptococcus pneumoniae after 20 hrs by agar dilution method. The method in brief: (§3)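 MIC by agar dilution. Strains grown on blood agar plates for seed culture. About 5 µl of a suspension of roughly 10^6 CFU/ml spotted onto Sensitivity disk agar with 5% horse blood. Plates incubated at 37 °C for 20 h, then MIC read.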

The subject of assay [6] is Staphylococcus aureus. Nature of the assay: Antibacterial activity against ermC-inducible resistant Staphylococcus aureus after 20 hrs by agar dilution method. The method in brief:
as §2

In assay [7] the test system is Moraxella catarrhalis. In words: Antibacterial activity against standard Moraxella catarrhalis after 20 hrs by agar dilution method. The procedure, abridged:
as §3

Assay [8] has as its system Staphylococcus aureus. Nature of the assay: Antibacterial activity against susceptible Staphylococcus aureus after 20 hrs by agar dilution method. The procedure, abridged: as §2
The test system of assay [9] is Streptococcus pyogenes. Nature of the assay: Antibacterial activity against mefE efflux-resistant Streptococcus pyogenes after 20 hrs by agar dilution method. The method in brief: as §1
Assay [10] has as its system Haemophilus influenzae. Nature of the assay: Antibacterial activity against susceptible Haemophilus influenzae after 20 hrs by agar dilution method. The procedure, abridged:
as §3

For assay [11], the system named is Streptococcus pneumoniae. In words: Antibacterial activity against mefE efflux-resistant Streptococcus pneumoniae after 20 hrs by agar dilution method. The procedure, abridged: as §1
Assay [12] has as its system Staphylococcus aureus. In words: Antibacterial activity against ermB-inducible resistant Staphylococcus aureus after 20 hrs by agar dilution method. The method in brief: as §2
Assay [13] relates to Haemophilus influenzae. In words: Antibacterial activity against standard Haemophilus influenzae after 20 hrs by agar dilution method. The procedure, abridged:
as §3

Assay [14] deals with Streptococcus pneumoniae. Nature of the assay: Antibacterial activity against ermB-constitutive resistant Streptococcus pneumoniae after 20 hrs by agar dilution method. The procedure, abridged: as §1

Values after ≈ are worked out from the molar mass of the structure shown.

In the case of `CCC(=O)O[C@@H]1CC(=O)O[C@H](C)C[C@H](O)[C@H](N(C)CCc2ccccc2)/C=C/[C@H](OC(C)=O)[C@H](C)C[C@H](CC=O)[C@H](O[C@@H]2O[C@H](C)[C@@H](O[C@H]3C[C@@](C)(O)[C@@H](OC(=O)CC)[C@H](C)O3)[C@H](N(C)C)[C@H]2O)[C@H]1OC`, the MIC in [1] is 25 µg/mL (≈ 24.8 µM); in assay [2], 0.39 µg/mL (≈ 0.387 µM); in [3], > 100 µg/mL; in [4], > 100 µg/mL; in assay [5], 0.1 µg/mL (≈ 0.0993 µM); in assay [6], 0.39 µg/mL (≈ 0.387 µM). Further, the MIC in assay [7] came out at 0.39 µg/mL (≈ 0.387 µM); in [8], 0.39 µg/mL (≈ 0.387 µM); in assay [9], 0.2 µg/mL (≈ 0.199 µM); in [10], 25 µg/mL (≈ 24.8 µM); in assay [11], 0.1 µg/mL (≈ 0.0993 µM); in [12] it was 0.78 µg/mL (≈ 0.774 µM). Further, the MIC in assay [13] was 1.56 µg/mL (≈ 1.55 µM); in assay [14], > 100 µg/mL.
For `CCC(=O)O[C@@H]1CC(=O)O[C@H](C)C[C@@H]2OC(=O)N(CCc3ccccc3)[C@@H]2/C=C/[C@H](OC(C)=O)[C@H](C)C[C@H](CC=O)[C@H](O[C@@H]2O[C@H](C)[C@@H](O[C@H]3C[C@@](C)(O)[C@@H](OC(=O)CC)[C@H](C)O3)[C@H](N(C)C)[C@H]2O)[C@H]1OC`, the MIC in assay [1] is 50 µg/mL (≈ 49.1 µM); in assay [2], 0.78 µg/mL (≈ 0.765 µM); in assay [3], > 100 µg/mL; in assay [4] it was > 100 µg/mL; in [5], 0.2 µg/mL (≈ 0.196 µM); in [6], 1.56 µg/mL (≈ 1.53 µM). In addition, the MIC in assay [7] was 0.78 µg/mL (≈ 0.765 µM); in assay [8], 0.39 µg/mL (≈ 0.383 µM); in [9] it was 0.1 µg/mL (≈ 0.0981 µM); in assay [10] it was 25 µg/mL (≈ 24.5 µM); in [11], 0.2 µg/mL (≈ 0.196 µM); in assay [12] it was 6.25 µg/mL (≈ 6.13 µM). Further, the figures for the MIC in assay [13] and in assay [14] were 3.13 µg/mL (≈ 3.07 µM) and > 100 µg/mL, respectively.
Take `CCC(=O)O[C@@H]1CC(=O)O[C@H](C)C[C@@H]2OC(=O)N(CCCCc3ccccc3)[C@@H]2/C=C/[C@H](OC(C)=O)[C@H](C)C[C@H](CC=O)[C@H](O[C@@H]2O[C@H](C)[C@@H](O[C@H]3C[C@@](C)(O)[C@@H](OC(=O)CC)[C@H](C)O3)[C@H](N(C)C)[C@H]2O)[C@H]1OC`: the MIC was 100 µg/mL (≈ 95.5 µM) in assay [1]; 0.78 µg/mL (≈ 0.745 µM) in assay [2]; > 100 µg/mL in assay [3]; > 100 µg/mL in [4]; 0.2 µg/mL (≈ 0.191 µM) in assay [5]; 0.78 µg/mL (≈ 0.745 µM) in assay [6]. Further, the MIC in [7] was 3.13 µg/mL (≈ 2.99 µM); in [8], 0.39 µg/mL (≈ 0.372 µM); in assay [9], 0.39 µg/mL (≈ 0.372 µM); in assay [10], > 100 µg/mL; in [11], 0.2 µg/mL (≈ 0.191 µM); in assay [12], 0.39 µg/mL (≈ 0.372 µM). In addition, the MIC in assay [13] was 6.25 µg/mL (≈ 5.97 µM); in assay [14] it was > 100 µg/mL.
Consider `CCC(=O)O[C@@H]1CC(=O)O[C@H](C)C[C@H](O)[C@H](N(C)CCCCc2ccccc2)/C=C/[C@H](OC(C)=O)[C@H](C)C[C@H](CC=O)[C@H](O[C@@H]2O[C@H](C)[C@@H](O[C@H]3C[C@@](C)(O)[C@@H](OC(=O)CC)[C@H](C)O3)[C@H](N(C)C)[C@H]2O)[C@H]1OC`, for which the MIC in assay [1] was 12.5 µg/mL (≈ 12.1 µM); in [2], 0.39 µg/mL (≈ 0.377 µM); in assay [3], 100 µg/mL (≈ 96.6 µM); in assay [4] it was > 100 µg/mL; in [5], 0.05 µg/mL (≈ 0.0483 µM); in assay [6], 0.78 µg/mL (≈ 0.753 µM). In addition, the MIC was found to be 0.78 µg/mL (≈ 0.753 µM) in assay [7]; 0.39 µg/mL (≈ 0.377 µM) in assay [8]; 0.2 µg/mL (≈ 0.193 µM) in assay [9]; 25 µg/mL (≈ 24.1 µM) in assay [10]; 0.2 µg/mL (≈ 0.193 µM) in [11]; 1.56 µg/mL (≈ 1.51 µM) in assay [12]. For the same compound, the figures for the MIC in assay [13] and in assay [14] were 3.13 µg/mL (≈ 3.02 µM) and > 100 µg/mL, respectively.
As for `CCC(=O)O[C@@H]1CC(=O)O[C@H](C)C[C@@H]2OC(=O)N(CCCc3ccccc3)[C@@H]2/C=C/[C@H](OC(C)=O)[C@H](C)C[C@H](CC=O)[C@H](O[C@@H]2O[C@H](C)[C@@H](O[C@H]3C[C@@](C)(O)[C@@H](OC(=O)CC)[C@H](C)O3)[C@H](N(C)C)[C@H]2O)[C@H]1OC`, the MIC is > 100 µg/mL in [1]; 0.78 µg/mL (≈ 0.755 µM) in assay [2]; > 100 µg/mL in [3]; > 100 µg/mL in assay [4]; 0.2 µg/mL (≈ 0.194 µM) in assay [5]; 0.78 µg/mL (≈ 0.755 µM) in assay [6]. The MIC in assay [7] is 1.56 µg/mL (≈ 1.51 µM); in assay [8] it was 0.78 µg/mL (≈ 0.755 µM); in [9] it was 0.2 µg/mL (≈ 0.194 µM); in [10], 100 µg/mL (≈ 96.8 µM); in assay [11] it was 0.2 µg/mL (≈ 0.194 µM); in assay [12], 1.56 µg/mL (≈ 1.51 µM). The MIC was 6.25 µg/mL (≈ 6.05 µM) in assay [13] and > 100 µg/mL in assay [14].
In the case of `CCC(=O)O[C@@H]1CC(=O)O[C@H](C)C[C@H](O)[C@H](N(C)CCCCCc2ccccc2)/C=C/[C@H](OC(C)=O)[C@H](C)C[C@H](CC=O)[C@H](O[C@@H]2O[C@H](C)[C@@H](O[C@H]3C[C@@](C)(O)[C@@H](OC(=O)CC)[C@H](C)O3)[C@H](N(C)C)[C@H]2O)[C@H]1OC`, the MIC is 12.5 µg/mL (≈ 11.9 µM) in [1]; 0.39 µg/mL (≈ 0.372 µM) in assay [2]; 25 µg/mL (≈ 23.8 µM) in assay [3]; > 100 µg/mL in assay [4]; 0.1 µg/mL (≈ 0.0953 µM) in assay [5]; 0.39 µg/mL (≈ 0.372 µM) in assay [6]. For the same compound, the MIC in assay [7] is 0.39 µg/mL (≈ 0.372 µM); in [8] it was 0.39 µg/mL (≈ 0.372 µM); in assay [9] it was 0.2 µg/mL (≈ 0.191 µM); in assay [10], 25 µg/mL (≈ 23.8 µM); in [11] it was 0.2 µg/mL (≈ 0.191 µM); in [12] it was 0.78 µg/mL (≈ 0.743 µM). In addition, the MIC in assay [13] was determined as 3.13 µg/mL (≈ 2.98 µM); in assay [14], 100 µg/mL (≈ 95.3 µM).
Consider `CCC(=O)O[C@@H]1CC(=O)O[C@H](C)C[C@H](O)[C@H](N(C)CCCc2ccccc2)/C=C/[C@H](OC(C)=O)[C@H](C)C[C@H](CC=O)[C@H](O[C@@H]2O[C@H](C)[C@@H](O[C@H]3C[C@@](C)(O)[C@@H](OC(=O)CC)[C@H](C)O3)[C@H](N(C)C)[C@H]2O)[C@H]1OC`, for which the MIC in assay [1] is 12.5 µg/mL (≈ 12.2 µM); in assay [2], 0.2 µg/mL (≈ 0.196 µM); in assay [3], 100 µg/mL (≈ 97.9 µM); in assay [4] it was > 100 µg/mL; in assay [5], 0.05 µg/mL (≈ 0.049 µM); in assay [6] it was 0.2 µg/mL (≈ 0.196 µM). Moreover, the MIC in assay [7] came to 0.39 µg/mL (≈ 0.382 µM); in assay [8] it was 0.2 µg/mL (≈ 0.196 µM); in assay [9], 0.1 µg/mL (≈ 0.0979 µM); in assay [10] it was 25 µg/mL (≈ 24.5 µM); in assay [11], 0.1 µg/mL (≈ 0.0979 µM); in [12] it was 0.2 µg/mL (≈ 0.196 µM). The MIC is 1.56 µg/mL (≈ 1.53 µM) in assay [13] and > 100 µg/mL in assay [14].
`CC[C@H]1OC(=O)[C@H](C)[C@@H](O[C@H]2C[C@@](C)(OC)[C@@H](O)[C@H](C)O2)[C@H](C)[C@@H](O[C@@H]2O[C@H](C)C[C@H](N(C)C)[C@H]2O)[C@](C)(OC)C[C@@H](C)C(=O)[C@H](C)[C@@H](O)[C@]1(C)O` [CLARITHROMYCIN]: the MIC in assay [1] was > 100 µg/mL; in assay [2], 0.1 µg/mL (≈ 0.134 µM); in assay [3] it was > 100 µg/mL; in assay [4] it was > 100 µg/mL; in [5], 0.025 µg/mL (≈ 0.0334 µM); in assay [6], 1.56 µg/mL (≈ 2.09 µM). In addition, the MIC is 0.1 µg/mL (≈ 0.134 µM) in assay [7]; 0.1 µg/mL (≈ 0.134 µM) in [8]; 3.13 µg/mL (≈ 4.18 µM) in assay [9]; 6.25 µg/mL (≈ 8.36 µM) in assay [10]; 0.78 µg/mL (≈ 1.04 µM) in assay [11]; > 100 µg/mL in assay [12]. The MIC was 1.56 µg/mL (≈ 2.09 µM) in assay [13] and > 100 µg/mL in assay [14].
